The target of data set [1] is Vascular endothelial growth factor receptor 2 (Homo sapiens, UniProt P35968). Kind of data set: Inhibition of N-terminal GST-tagged human VEGFR2 cytoplasmic domain (790 to 1356 residues) expressed in baculovirus expression system using FAM-22 peptide as substrate incubated for 10 mins followed by substrate addition by caliper method. Put shortly:
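Compounds (DMSO stocks 40 μM–0.2 nM, ten levels) tested in duplicate. Enzyme preincubated with compound 10 min at room temperature, then FAM-P22 peptide/ATP added and incubated at 28 °C. Stopped with EDTA-containing buffer. IC50 obtained by four-parameter Hill fit; staurosporine as reference.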

Data set [2] addresses Epidermal growth factor receptor (Homo sapiens, UniProt P00533). In words: Inhibition of N-terminal GST-tagged human EGFR cytoplasmic domain (669 to 1210 residues) expressed in baculovirus expression system using FAM-22 peptide as substrate incubated for 10 mins followed by substrate addition by caliper method.
Data set [3] is described as follows: Cytotoxicity against human A549 cells assessed as inhibition of cell growth at 0.5 uM after 48 hrs under normoxic condition by CCk-8 assay relative to control. It is filed as cell-based. An outline of the steps:
(§1)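 RPMI-1640 with 10% fetal calf serum. Compounds dissolved in DMSO. Hypoxia produced chemically with cobalt(II) chloride; normoxic wells received no CoCl2. Viability read by CCK-8 (WST-8) at 450 nm, and inhibition ratio calculated against untreated control.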

A short description of data set [4]: Cytotoxicity against human NCI-H446 cells assessed as inhibition of cell growth at 0.5 uM after 48 hrs under normoxic condition by CCk-8 assay relative to control. Format: cell-based. An outline of the steps: as §1
Data set [5] has as its system A549. Kind of data set: Antiproliferative activity against human A549 cells assessed as inhibition of cell growth at 0.5 uM after 48 hrs under hypoxic condition (200 uM CoCl2) by CCk-8 assay relative to control (reference value: 59.94%). It is filed as functional. Put shortly: as §1
Data set [6] relates to NCI-H446. Kind of data set: Antiproliferative activity against human NCI-H446 cells assessed as inhibition of cell growth at 0.5 uM after 48 hrs under hypoxic condition (200 uM CoCl2) by CCk-8 assay relative to control (reference value: 65.84%). Format: functional. An outline of the steps: as §1
In data set [7] the test system is A549. In words: Antiproliferative activity against human A549 cells assessed as inhibition of cell growth at 0.5 uM in hypoxia condition (200 uM CoCl2) and under irradiation at 8 Gy for 24 hrs and measured after 24 hrs by CCK8 assay (reference value: 64.135%). It is filed as functional.
Data set [8] deals with NCI-H446. Kind of data set: Antiproliferative activity against human NCI-H446 cells assessed as inhibition of cell growth at 0.5 uM in hypoxia condition (200 uM CoCl2) and under irradiation at 8 Gy for 24 hrs and measured after 24 hrs by CCK8 assay (reference value: 68.77%). Format: functional. (Tetrazolium assays rely on reduction of a dye to a coloured formazan, in cell work by metabolically active cells.)

For data set [9], the system named is A549. In words: Antiproliferative activity against human A549 cells assessed as hypoxic sensitive enhancement ratio in presence of CoCl2. It is filed as functional.
Data set [10] deals with A549. In words: Antiproliferative activity against human A549 cells assessed as hypoxic sensitive enhancement ratio in presence of Cocl2 under irradiation. It is filed as functional.
The subject of data set [11] is A549. Kind of data set: Downregulation of VEGF expression in human A549 cells at 5 uM after 24 hrs under normoxic condition by q-PCR analysis relative to control. It is filed as cell-based. As to conditions: a549, 24 h.
The test system of data set [12] is A549. In words: Downregulation of VEGF expression in human A549 cells at 5 uM after 24 hrs under hypoxic condition by q-PCR analysis relative to control. Format: functional.
Data set [13] concerns A549. Kind of data set: Antitumour activity against human A549 cells xenografted in Balb/c mouse assessed as tumour growth inhibition at 10 mg/kg, po administered daily and mesured at day 17 relative to control. It is filed as functional. The note with it: 408 h, read-out: TGI. Put shortly: (§2)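 Male BALB/c-nu mice, 1 × 10^7 A549 cells implanted sc in the flank. Dosing began seven days after implantation: 10 mg/kg oral, daily for 17 days, 5 mice per group, with a vehicle control group. Tumour size measured daily by caliper, with body weight and clinical signs also recorded daily. TGI calculated from volume changes relative to starting volumes versus control.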
For orientation: A xenograft is tissue or cells of one species grown in another, often human tumour cells in immunodeficient mice.

Data set [14] has as its system A549. In words: Antitumour activity against human A549 cells xenografted in Balb/c mouse assessed as increase in tumour volume at 10 mg/kg, po administered daily and mesured after 7 days. It is filed as functional, organism-based. Put shortly:
as §2

The test system of data set [15] is A549. Kind of data set: Antitumour activity against human A549 cells xenografted in po dosed Balb/c mouse assessed as tumour growth inhibition administered daily for 18 days and […]. It is filed as functional, organism-based.
For data set [16], the system named is A549. In words: Antitumour activity against human A549 cells xenografted in Balb/c mouse assessed as tumour growth inhibition at 50 mg/kg, po administered daily and measured at day 18 relative to control. Format: functional. The note with it: 432 h, read-out: TGI. An outline of the steps:
(§3)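 Male BALB/c-nu mice carrying sc flank A549 xenografts (1 × 10^7 cells). Dosing began 6–7 days post-inoculation, with oral 5, 15 or 50 mg/kg daily for 18 days and 3 mice per group. Tumours measured by caliper on days 4, 6, 8, 11, 13, 15 and 18. TGI derived from volume change from dosing start relative to untreated controls.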

Data set [17] has as its system A549. In words: Antitumour activity against human A549 cells xenografted in Balb/c mouse assessed as tumour growth inhibition at 5 mg/kg, po administered daily and measured at day 18 relative to control. The note with it: 432 h, read-out: TGI. Format: functional. An outline of the steps:
as §3

Data set [18] has as its system A549. Kind of data set: Antitumour activity against human A549 cells xenografted in Balb/c mouse assessed as tumour growth inhibition at 15 mg/kg, po administered daily and measured at day 18 relative to control. Format: functional. The note with it: 432 h, read-out: TGI. An outline of the steps:
as §3

Data set [19] can be described thus: Toxicity in Balb/c mouse xenografted with human A549 cells assessed as effect on weight loss at 10 mg/kg, po measured up to 17 days. Format: organism-based. The note with it: in vivo, 408 h. An outline of the steps: as §2
A short description of data set [20]: Toxicity in po dosed Balb/c mouse assessed as maximum tolerated dose administered 5 times per week for 2 weeks. The note with it: in vivo. Format: organism-based.
The nature of data set [21]: Toxicity in Balb/c mouse assessed as effect on clinical signs at 100 mg/kg, po administered 5 times per week for 2 weeks. The note with it: in vivo, 336 h. Format: organism-based. Put shortly:
(§4)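 Male BALB/c-nu mice dosed orally at 100 mg/kg, five times a week for two weeks with two days off each weekend. Clinical signs of toxicity and body weight monitored.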

A short description of data set [22]: Toxicity in Balb/c mouse assessed as weight loss at 100 mg/kg, po administered 5 times per week for 2 weeks. It is filed as organism-based. As to conditions: in vivo, 336 h. Put shortly:
as §4

For data set [23], the system named is NCI-H446. In words: Antiproliferative activity against human NCI-H446 cells assessed as hypoxic sensitive enhancement ratio in presence of CoCl2. Format: functional.
Data set [24] concerns NCI-H446. Kind of data set: Antiproliferative activity against human NCI-H446 cells assessed as hypoxic sensitive enhancement ratio in presence of Cocl2 under irradiation. Format: functional.
Data set [25] can be described thus: Toxicity in Balb/c mouse xenografted with human A549 cells assessed as reduction in body weight at 10 mg/kg, po measured up to 8 days. It is filed as organism-based. As to conditions: in vivo, 192 h. An outline of the steps:
as §2

Broadly, the IC50 is the midpoint of a concentration-inhibition curve. The term inhibition denotes the percentage by which the read-out fell short of the control. Broadly, the MTD is the highest dose tested that stayed within the study's limit of toxicity.

Active and inactive are the calls of the source. The rule behind the calls is not given here.

Sequence of Epidermal growth factor receptor (P00533 whole entry, the tested form may be a part): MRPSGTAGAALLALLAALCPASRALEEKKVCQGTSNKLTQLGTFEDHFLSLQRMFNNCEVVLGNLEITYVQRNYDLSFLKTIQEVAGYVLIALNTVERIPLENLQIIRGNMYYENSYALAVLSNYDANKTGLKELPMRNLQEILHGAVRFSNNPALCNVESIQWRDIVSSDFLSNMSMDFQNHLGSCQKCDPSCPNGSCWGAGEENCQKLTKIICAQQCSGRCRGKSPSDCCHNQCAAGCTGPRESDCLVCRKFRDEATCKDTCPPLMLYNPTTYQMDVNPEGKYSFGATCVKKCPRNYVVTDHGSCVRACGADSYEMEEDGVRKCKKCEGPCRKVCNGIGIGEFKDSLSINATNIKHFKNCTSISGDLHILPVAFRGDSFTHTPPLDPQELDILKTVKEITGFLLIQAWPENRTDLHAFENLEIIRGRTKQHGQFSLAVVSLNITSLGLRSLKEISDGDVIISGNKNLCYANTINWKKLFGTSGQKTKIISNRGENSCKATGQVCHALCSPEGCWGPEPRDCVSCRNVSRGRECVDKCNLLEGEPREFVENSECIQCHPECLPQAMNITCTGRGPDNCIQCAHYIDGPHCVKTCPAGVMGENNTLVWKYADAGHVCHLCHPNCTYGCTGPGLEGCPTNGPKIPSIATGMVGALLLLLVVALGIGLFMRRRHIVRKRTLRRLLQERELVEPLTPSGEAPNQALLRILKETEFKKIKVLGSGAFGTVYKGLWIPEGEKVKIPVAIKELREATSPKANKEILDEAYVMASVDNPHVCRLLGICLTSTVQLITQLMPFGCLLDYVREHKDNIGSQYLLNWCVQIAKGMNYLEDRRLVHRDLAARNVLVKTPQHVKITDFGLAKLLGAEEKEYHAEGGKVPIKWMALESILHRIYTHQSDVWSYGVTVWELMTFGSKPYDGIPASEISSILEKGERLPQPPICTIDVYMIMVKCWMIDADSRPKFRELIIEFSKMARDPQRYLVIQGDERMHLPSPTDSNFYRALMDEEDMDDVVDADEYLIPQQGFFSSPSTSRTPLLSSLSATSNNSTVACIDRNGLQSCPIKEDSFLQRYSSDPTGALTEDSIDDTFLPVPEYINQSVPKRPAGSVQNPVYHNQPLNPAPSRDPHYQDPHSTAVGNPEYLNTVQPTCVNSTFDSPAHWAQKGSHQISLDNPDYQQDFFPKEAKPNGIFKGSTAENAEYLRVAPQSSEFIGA
Sequence of Vascular endothelial growth factor receptor 2 (P35968 whole entry, the tested form may be a part): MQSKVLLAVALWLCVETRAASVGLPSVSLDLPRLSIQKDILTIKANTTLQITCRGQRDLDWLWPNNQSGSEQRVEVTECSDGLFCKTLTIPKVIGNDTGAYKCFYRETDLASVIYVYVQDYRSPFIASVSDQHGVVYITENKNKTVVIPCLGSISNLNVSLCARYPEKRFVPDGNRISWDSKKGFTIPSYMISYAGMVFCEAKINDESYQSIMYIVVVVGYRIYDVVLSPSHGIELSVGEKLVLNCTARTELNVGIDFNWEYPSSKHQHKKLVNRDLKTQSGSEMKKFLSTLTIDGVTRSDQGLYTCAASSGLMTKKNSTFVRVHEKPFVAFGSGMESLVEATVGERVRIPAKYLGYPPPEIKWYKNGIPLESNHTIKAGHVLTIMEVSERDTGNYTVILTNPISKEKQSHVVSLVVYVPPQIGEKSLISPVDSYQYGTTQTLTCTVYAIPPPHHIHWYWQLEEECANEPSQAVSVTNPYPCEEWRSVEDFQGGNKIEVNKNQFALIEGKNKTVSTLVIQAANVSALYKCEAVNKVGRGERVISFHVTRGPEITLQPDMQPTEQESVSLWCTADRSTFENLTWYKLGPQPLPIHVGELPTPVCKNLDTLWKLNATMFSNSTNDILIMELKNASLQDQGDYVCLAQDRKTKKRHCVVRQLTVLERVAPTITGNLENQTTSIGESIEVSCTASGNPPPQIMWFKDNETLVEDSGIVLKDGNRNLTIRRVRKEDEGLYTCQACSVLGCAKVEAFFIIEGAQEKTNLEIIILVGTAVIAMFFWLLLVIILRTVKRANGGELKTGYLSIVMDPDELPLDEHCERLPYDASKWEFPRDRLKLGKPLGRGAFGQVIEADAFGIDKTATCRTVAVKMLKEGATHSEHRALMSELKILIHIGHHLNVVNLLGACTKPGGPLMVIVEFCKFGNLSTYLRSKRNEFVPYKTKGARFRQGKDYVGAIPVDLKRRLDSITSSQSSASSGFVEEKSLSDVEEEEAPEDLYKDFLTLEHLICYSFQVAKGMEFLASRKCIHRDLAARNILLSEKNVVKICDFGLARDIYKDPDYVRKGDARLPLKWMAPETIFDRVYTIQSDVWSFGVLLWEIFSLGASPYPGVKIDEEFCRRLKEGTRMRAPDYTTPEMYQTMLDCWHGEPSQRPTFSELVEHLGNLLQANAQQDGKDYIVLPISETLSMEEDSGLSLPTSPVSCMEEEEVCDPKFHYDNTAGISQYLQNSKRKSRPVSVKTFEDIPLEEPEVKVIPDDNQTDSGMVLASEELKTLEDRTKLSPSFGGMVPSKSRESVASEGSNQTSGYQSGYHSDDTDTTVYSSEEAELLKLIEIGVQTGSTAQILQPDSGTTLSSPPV

Regarding `COc1cc2c(Nc3ccc(Br)cc3F)ncnc2cc1OCCOCCNC(=O)Cn1cnc([N+](=O)[O-])n1`, the IC50 in [1] is 0.0368 µM; in [2], 0.0059 µM. Moreover, the inhibition at 48 h, 0.5 µM came to 6.75% in data set [3] and 18.9% in [4]. Further, the “inhibition (INH)” value in data set [5] is 75.86%; in data set [6], 84.37%; in data set [7] it was 86.41%; in data set [8] it was 88.66%. Besides, the Ratio in data set [9] is recorded as 1.32; in data set [10] it was 0.96; in [23], 1.17; in [24] it was 0.93. For the same compound, the “fold change (FC)” value in [11] came out at 0.1571; in data set [12], 0.0011. The inhibition in vivo at 10 mg/kg in data set [13] was determined as 63.9%. Also, the outcome in [14] was Active. Also, the inhibition result in [15] is “Dose-dependent effect”. The inhibition in vivo at 50 mg/kg in data set [16] was 80.5%. In addition, the inhibition in vivo at 5 mg/kg in data set [17] turned out to be 31.2%. In data set [18], the inhibition in vivo at 15 mg/kg was found to be 68.3%. The Activity entry in [19], in data set [21] and in data set [22] was “Non-Toxic” in each case. In data set [20], the MTD at 336 h is 100 mg/kg.
For the compound `COc1cc2c(Nc3ccc(Br)cc3F)ncnc2cc1OCC1CCN(C)CC1` [VANDETANIB], the figures for the inhibition at 48 h, 0.5 µM in data set [3] and in data set [4] were 21.1% and 25.6%, respectively. Besides, the Activity result in data set [25] was “Toxic”.

The values are drawn from ChEMBL document CHEMBL4359867, “Design, synthesis and biological evaluation of novel 4-anilinoquinazoline derivatives as hypoxia-selective EGFR and VEGFR-2 dual inhibitors” (Eur J Med Chem, 2019).
